According to ChEMBL document CHEMBL1141164, “Design and synthesis of a series of melamine-based nitroheterocycles with activity against Trypanosomatid parasites” (J Med Chem, 2005):

Legend:
[1] = test system: Trypanosoma brucei brucei; test: In vitro inhibitory concentration against blood stream Trypanosoma brucei brucei AT1 wild type incubated for 72 h at 37 degree C; type: functional, organism-based
How it was run: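 Wild-type T. b. brucei trypomastigotes, tested alongside the P2 knockout (TbAT1-/-). Alamar Blue viability assay used to derive IC50 values.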

[2] = test system: Trypanosoma brucei brucei; test: In vitro inhibitory concentration against blood stream Trypanosoma brucei brucei AT1 knockout mutant with a non functional P2 transporter incubated for 72 h at 37 degree C; type: organism-based
How it was run: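 Bloodstream T. b. brucei trypomastigotes, wild type or P2 transporter knockout (TbAT1-/-), were tested side by side. Viability was read by Alamar Blue fluorescence and IC50 values were determined.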

[3] = test system: Trypanosoma brucei rhodesiense; test: Inhibitory concentration in vitro against blood stream Trypanosoma brucei rhodesiense incubated for 72 hr at 37 degree C; type: functional, organism-based
How it was run: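 T. b. rhodesiense STIB900 trypomastigotes, a 1982 human isolate from Tanzania, grown in minimum essential medium with 2-mercaptoethanol and 15% heat-inactivated horse serum. Drug dilutions 90 to 0.123 μg/mL, 72 h at 37 °C, 5% CO2.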

L6 = test: Concentration causing cytotoxicity to 50% of L-6 rat skeletal myoblasts; type: functional, cell-based
How it was run: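 L-6 rat skeletal myoblasts run in the same Alamar Blue assay as the trypanosome screen. Serial dilutions spanning 90 to 0.123 μg/mL, 72 h at 37 °C under 5% CO2, then Alamar Blue for a further 2–4 h. Fluorescence read at ex 536/em 588 nm and expressed as % of control to give IC50.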

Trypanosoma cruzi [4] = test: In vitro inhibitory concentration against intracellular amastigotes of Trypanosoma cruzi in rat skeletal myoblasts incubated for 37 degree C for 4 days; type: functional, organism-based; conditions: 96 h
How it was run: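 L-6 myoblasts seeded at 2000 cells/well in RPMI 1640 with 10% FBS and 2 mM L-glutamine. After 24 h, 5000 T. cruzi Tulahuen C2C4 (LacZ) trypomastigotes added with serial drug dilution. Incubated 4 days at 37 °C in 5% CO2, then CPRG/Nonidet added.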

Mus musculus [5] = test: In vivo antitrypanosomal activity at a dose of 4*20 mg/kg, i.p., in mice infected with Trypanosoma brucei brucei STIB 795 strain; 0/4; type: functional
Mus musculus [6] = test: In vivo antitrypanosomal activity at a dose of 4*20 mg/kg, i.p., in mice infected with Trypanosoma brucei brucei STIB 795 strain, measured as survival days (control 7 days); type: functional
Trypanosoma cruzi [7] = test: In vivo percent inhibition of compound at a dose of 50 mg/kg, i.p., for 5 doses in mice infected with Trypanosoma cruzi; conditions: ip
Trypanosoma cruzi [8] = test: In vivo activity at a dose of 50 mg/kg, i.p., for 5 doses in mice infected with Trypanosoma cruzi, measured as survival days (control 13 days); conditions: route intraperitoneal
Leishmania donovani = test: Inhibitory concentration in vitro against intracellular amastigotes of Leishmania donovani in mouse peritoneal macrophages incubated for 96 hr at […]; tox is toxic to macrophages

For CN(C)c1nc(N)nc(N/N=C/c2ccc([N+](=O)[O-])o2)n1, the IC50 [1] was 5.36 µM, the IC50 [2] was 3.09 µM and the IC50 [3] was 0.053 µM. For the same compound, the IC50 (L6) was 110 µM, the IC50 (Trypanosoma cruzi [4]) was 0.29 µM and the Cured/Infected (Mus musculus [5]) was 0. For the same compound, the Survival (Mus musculus [6]) was 18.3 days, the inhibition in vivo at 50 mg/kg (Trypanosoma cruzi [7]) was 45% and the Survival (Trypanosoma cruzi [8]) was 14 days. The IC50 (Leishmania donovani) was “Toxic”.
